Compounds with a hit are over-represented: about 2.1% of the library has one in this group of screens.
RanGTP-Imp inh = disruptors of Ran-importin-beta complex formation – biochemical, FRET, CFP-Ran, YFP-importin-beta, homogeneous, primary screen | cell-free CFP-Ran/YFP-importin-beta FRET ratio | inhibition, % (test concentration not listed) | 300,000 tested, 1.1% active | AID 2216;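 active means more than half of the replicate wells show a fall in the fluorescence ratio signal beyond about 16%, limit read from the data, passing the limit was not always enough; inconclusive means exactly half of the replicate wells pass the set limit; inactive means fewer than half of replicates pass the limit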
p97 inhibitor = human p97 ATPase inhibition. P55072. recombinant p97 ATPase, Kinase-Glo ATP luminescence, 3 h. inhibition, % at 8 µM. 220,000 tested, 0.42% active. AID 1481; in the data active means inhibition above about 15%
Runt-SMMHC FRET = Runt domain-CBFb-SMMHC interaction inhibition. inhibition, % at 20 µM. Cerulean-Runt/Venus-CBFb-SMMHC FRET ratio 530/480, 1 h. AID 1434. 220,000 tested, 0.74% active;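 active means mean inhibition across duplicate retests at 20 µM reaching about 50%, limit read from the data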;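 further: inhibitors lower the FRET ratio by blocking Runt binding to CBFb-SMMHC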
Target sequence (Q01196 whole entry, looked up, the tested form may be a part): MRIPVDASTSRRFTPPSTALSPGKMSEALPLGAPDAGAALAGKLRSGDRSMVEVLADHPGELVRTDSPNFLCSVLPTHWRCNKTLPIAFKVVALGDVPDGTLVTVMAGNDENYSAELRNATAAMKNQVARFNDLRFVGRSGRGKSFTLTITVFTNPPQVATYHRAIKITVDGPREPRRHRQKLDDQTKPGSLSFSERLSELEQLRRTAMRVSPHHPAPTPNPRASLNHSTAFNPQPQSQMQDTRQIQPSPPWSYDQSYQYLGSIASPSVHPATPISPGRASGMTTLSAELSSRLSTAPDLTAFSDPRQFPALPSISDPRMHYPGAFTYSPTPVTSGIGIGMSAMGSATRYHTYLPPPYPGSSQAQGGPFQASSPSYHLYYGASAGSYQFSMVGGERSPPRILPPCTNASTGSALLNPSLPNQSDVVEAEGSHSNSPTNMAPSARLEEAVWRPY
Target sequence (Q13951 whole entry, looked up, the tested form may be a part): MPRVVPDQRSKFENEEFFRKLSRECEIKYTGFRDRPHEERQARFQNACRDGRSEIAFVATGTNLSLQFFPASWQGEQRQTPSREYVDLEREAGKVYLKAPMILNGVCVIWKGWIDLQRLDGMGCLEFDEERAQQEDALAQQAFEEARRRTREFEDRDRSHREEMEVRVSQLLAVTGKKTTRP
TbHK1 inh = blocks Trypanosoma brucei hexokinase 1 activity | recombinant TbHK1, G6PDH-coupled NADH A340 | inhibition, % at 10 µM | 220,000 tested, 0.11% active | AID 1430;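 active means inhibition of 50% or more in the single-dose primary screen; inactive means inhibition below 50%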
Runt-CBFb FRET = Runt domain-CBFb interaction inhibition | Q01196+Q13951 | Cerulean-Runt/Venus-CBFb FRET ratio 530/480, 1 h | inhibition, % at 20 µM | 220,000 tested, 0.46% active;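 active means inhibition over about 50% at 20 µM in the single-dose screen, limit read from the data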
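Doses: 20 µM compound in 1% DMSO | Material: Cerulean-labeled Runt domain protein | Amount: Each fluorescent fusion protein 100 nM | Schedule: Two 1 h room-temperature incubations shielded from light | Measured by: FRET fluorescence | Evaluation: Loss of energy transfer signal | Controls: Unlabeled CBFb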
Hck-Nef inh = human Hck-Nef kinase inhibition | Recombinant Hck-YEEI plus Nef, Z-Lyte FRET kinase assay | inhibition, % at 20 µM | AID 463187 | 220,000 tested, 0.68% active;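 active means Hck-Nef kinase inhibition above about 50%, limit read from the data; inactive means inhibition below that limit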
Hck-Nef confirm = Hck-Nef kinase inhibition, confirmation | shares compounds with Hck-Nef inh | Recombinant Hck-YEEI:Nef, Z-Lyte FRET kinase assay | calls only at 10 µM | 1,300 tested, 28% active;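 active means average inhibition of at least 50%, with Z-scores no higher than 3 in both the phospho-tyrosine peptide and fluorescence counterscreens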
Hits are given with their value; - = inactive; ? = inconclusive; . = not tested or not shown; + = active, no number.

SMILES | RanGTP-Imp inh | p97 inhibitor | Runt-SMMHC FRET | TbHK1 inh | Runt-CBFb FRET | Hck-Nef inh | Hck-Nef confirm
O=C(N/N=C/c1ccc(Cl)c([N+](=O)[O-])c1)c1cc(-c2ccc3c4c(cccc24)CC3)n[nH]1 | - | - | - | - | - | 61.6 | -
O=C(Oc1ccc(Nc2ncnc3ccccc23)cc1)c1cccnc1 | - | - | - | - | - | 85 | +
COc1ccc(C2=CC3=C(Br)C(=O)C(C)(O)C(=O)C3=CO2)cc1 (configuration not stated) | - | . | - | - | - | 95 | +
CC(CC(=O)NCc1ccco1)S(=O)(=O)c1ccc2c(c1)CCN2C(=O)C1CC1 (configuration not stated) | - | . | . | . | . | . | .
Cc1ccc(CNC(=O)Cn2cnc(S(=O)(=O)N3CCC(C)CC3)c2)o1 | - | . | . | . | . | . | .
CN1C(=O)Cc2cc(S(=O)(=O)N3CCN(c4cccc(C(F)(F)F)c4)CC3)ccc21 | - | . | . | . | . | . | .
CC1=NNC(=O)/C1=C\c1cn(-c2ccccc2)nc1-c1ccc(F)cc1 | - | - | - | - | - | 86 | +
CCCCS/C(N)=N/N=C/c1cc(C)ccc1O | - | - | - | - | - | - | .
Cc1ccc(-c2csc(Nc3ccc(C(=O)O)cc3)[n+]2Cc2ccccc2)cc1 | - | - | - | - | - | 85 | +
Cc1c(Br)c(=O)oc2c(Br)c(O)ccc12 | - | - | 86 | - | - | 71 | -
Cc1nnc(SCC(=O)N2N=C(c3ccc(Cl)cc3)CC2c2ccco2)[nH]c1=O (configuration not stated) | - | - | - | - | - | 50 | -
CCCCC(=O)Nc1sc2c(c1-c1nc3ccccc3s1)CCN(C(C)=O)C2 | . | - | - | - | - | 66 | .
COc1ccc2[nH]cc(S(=O)(=O)c3ccc(C)cc3)c2c1 | - | - | - | - | - | - | .
CSCC[C@H](NC(=O)C1=NN(c2c(F)c(F)cc(F)c2F)C(=O)CC1)c1nc2ccccc2[nH]1 | - | - | - | - | - | - | .
COc1ccccc1C1CC(c2cccs2)=Nc2ccccc2S1 (configuration not stated) | - | - | - | - | - | - | .
COc1ccc(-n2nc(C(=O)NCC(=O)NCC3CCCO3)c3ccccc3c2=O)c(OC)c1 (configuration not stated) | ? | - | - | - | - | - | .
Cc1ccc(-n2nc3c(=O)n(CCCC(=O)NCc4ccc(C)o4)nc(C)c3c2C)cc1 | - | . | . | . | . | . | .
CCN(CC)c1ccc(/C=N/N2CCN(Cc3ccccc3Cl)CC2)cc1 | - | . | . | . | . | . | .
C=CCn1c(N)c(C(=O)NCC2CCCO2)c2nc3ccccc3nc21 (configuration not stated) | 107 | - | - | - | - | 55 | .
COc1ccccc1N1CCN(S(=O)(=O)c2c(C)[nH]c(C)c2C(=O)N2CCCC2)CC1 | - | . | . | . | . | . | .
COc1cc2c(cc1OC)C1(CCCC1)C(N)=C2C#N | . | - | - | - | - | 56 | .
COC(=O)C1=CN(C)C=C(C(=O)OC)C1c1ccsc1 | 33 | - | 61 | - | 108 | 53 | -
COc1ccc(C2=NN(C(=O)CCCC(=O)O)C(c3cn(-c4ccccc4)nc3-c3ccccc3)C2)cc1 (configuration not stated) | - | - | - | - | - | 108.8 | +
Cc1ccc(-c2nn(-c3ccccc3)cc2/C=C2\SC(=S)N(CC(=O)O)C2=O)cc1 | - | - | - | - | - | 57.8 | -
O=C(COc1ccccc1C(=O)N/N=C\c1ccc(O)c(O)c1)N/N=C/c1ccc(O)c(O)c1 | - | 19 | - | - | - | - | .
SMILES | RanGTP-Imp inh | p97 inhibitor | Runt-SMMHC FRET | TbHK1 inh | Runt-CBFb FRET | Hck-Nef inh | Hck-Nef confirm
CC1=NNC(=O)/C1=C\c1cn(-c2ccccc2)nc1-c1cccs1 | - | - | - | - | - | 99 | +
CC(=O)OCC1=C(C(=O)O)N2C(=O)C(NC(=O)c3ccc(COc4c(C)cccc4Cl)o3)C2SC1 (configuration not stated) | - | - | - | - | - | 77 | -
Fc1ccc(C2=NN(c3ccccc3)C(c3ccco3)C2)cc1 (configuration not stated) | - | - | - | - | - | - | .
CC/C(C)=N/Nc1nc(-c2cc3cccc(OC)c3oc2=O)cs1 | - | - | - | - | - | 57.2 | -
CCOC(=O)COc1ccc(/C=C2/SC(=Nc3ccccc3)N(Cc3cccnc3)C2=O)cc1OC | - | - | - | - | - | 71 | -
CC(=O)OCC1=C(C(=O)O)N2C(=O)C(NC(=O)c3ccc(COc4ccc(Cl)cc4)o3)C2SC1 (configuration not stated) | - | - | - | - | - | 64 | -
CCOC(=O)c1cc(-c2ccccc2)sc1NC(=O)COC(=O)c1cccc(S(N)(=O)=O)c1 | - | - | - | - | - | 58 | +
O=C(Nc1nn[nH]n1)c1cc(-c2ccc(Cl)c(Cl)c2Cl)nc2ccccc12 | - | - | - | - | - | 119 | -
CCOc1ccccc1-n1nnnc1SCC(=O)O | - | - | - | - | - | - | .
COc1cc(OC)cc(C(=O)N=c2sc3ccccc3n2C)c1 | - | - | - | - | - | 81 | -
COC1OC(COC(=O)c2ccccc2)C(OC(=O)c2ccccc2)C1OC(=O)c1ccccc1 (configuration not stated) | - | . | . | . | . | . | .
NS(=O)(=O)c1ccc(NC(=O)/C=C/c2cn(-c3ccccc3)nc2-c2cccc(Cl)c2)cc1 | - | - | - | - | - | 89.6 | -
N#Cc1c(-c2cccs2)nc(SCc2ccc(Cl)cc2)[nH]c1=O | - | - | - | - | - | 69 | +
O=c1ccc(-c2ccc(S(=O)(=O)Nc3ccccc3Cl)o2)n[nH]1 | - | . | . | . | . | . | .
CC(C)CNC(=O)c1c(N)n(/N=C/c2ccccn2)c2nc3ccccc3nc12 | - | - | - | - | - | 50.8 | -
COc1ccc(CNC(=O)C(C)Sc2nc3ccccc3c(=O)n2CCCN2CCOCC2)cc1 (configuration not stated) | - | - | - | - | - | - | .
OCCCNc1cc(-c2ccnc(Nc3cccc(Cl)c3)n2)ccn1 | - | . | - | - | - | 85.2 | +
O=C(NCCCN1CCOCC1)c1ccc(CNS(=O)(=O)c2ccc(F)cc2)cc1 | - | - | - | - | - | - | .
Cc1ccc(Oc2ccc(-c3nc(N)nc(N)n3)cc2)cc1C | - | - | - | - | - | 75.7 | -
O=C(NCC1CCCO1)c1coc2nc3ccccc3nc12 (configuration not stated) | - | - | - | - | - | - | .
CCOc1ccc(N(CC(=O)Nc2ccc(C)c(Cl)c2)S(C)(=O)=O)cc1 | - | . | . | . | . | . | .
CCCN1C2CCCC1CC(NC(=S)Nc1ccc(OC)cc1)C2 (configuration not stated) | - | - | 71 | - | - | - | .
